ChEMBL document CHEMBL4041525, “Newly Designed Quinolinol Inhibitors Mitigate the Effects of Botulinum Neurotoxin A in Enzymatic, Cell-Based, and ex Vivo Assays” (J Med Chem, 2017)
The source made the active and inactive calls. The calls are words filed in the database; no cut-off is given here.

What was measured:
[1] = target: Botulinum neurotoxin type A (Clostridium botulinum) (UniProt P0DPI0); assay: Inhibition of BoNT/A light chain mediated proteolysis of CFP and YFP tagged full-length SNAP-25 expressed in BoCells at 25 uM after 20 hrs by fluorescence assay
[2] = target: Botulinum neurotoxin type A (Clostridium botulinum) (UniProt P0DPI0); assay: Inhibition of BoNT/A induced paralysis in intoxicated CD1 mouse hemidiaphragm muscles assessed as increase in half paralysis time at 20 uM pretreated for 1 hr followed by intoxication
[3] = target: T1, Botulinum neurotoxin type A (Clostridium botulinum, UniProt P0DPI0); assay: Inhibition of protease activity of recombinant Clostridium botulinum BoNT/A light chain (425 amino acids) using SNAP-25 as substrate preincubated for 20 followed by substrate addition measured for 25 mins by FRET analysis
Outline: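 Compound (from 50X DMSO stock) preincubated 20 min with recombinant 425-aa BoNT/A LC (56 nM working solution) in 40 mM HEPES, 0.1% Triton X-100, pH 7.4. SNAPtide FRET substrate (6 µM solution) then added and read for 25 min at ex 490/em 523 nm. V0 taken from linear slopes, in duplicate at ≥4 inhibitor dilutions, normalized to DMSO. IC50 from Hill-equation fit.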

[4] = target: T1, Botulinum neurotoxin type A; assay: Uncompetitive inhibition of recombinant Clostridium botulinum BoNT/A light chain (425 amino acids) using SNAP-25 as substrate preincubated for 20 followed by substrate addition measured for 25 mins by Lineweaver-Burk plot analysis
[5] = target: Botulinum neurotoxin type A (Clostridium botulinum) (UniProt P0DPI0); settings: 12.5 uM

T1 sequence (P0DPI0 2-448 limits assumed): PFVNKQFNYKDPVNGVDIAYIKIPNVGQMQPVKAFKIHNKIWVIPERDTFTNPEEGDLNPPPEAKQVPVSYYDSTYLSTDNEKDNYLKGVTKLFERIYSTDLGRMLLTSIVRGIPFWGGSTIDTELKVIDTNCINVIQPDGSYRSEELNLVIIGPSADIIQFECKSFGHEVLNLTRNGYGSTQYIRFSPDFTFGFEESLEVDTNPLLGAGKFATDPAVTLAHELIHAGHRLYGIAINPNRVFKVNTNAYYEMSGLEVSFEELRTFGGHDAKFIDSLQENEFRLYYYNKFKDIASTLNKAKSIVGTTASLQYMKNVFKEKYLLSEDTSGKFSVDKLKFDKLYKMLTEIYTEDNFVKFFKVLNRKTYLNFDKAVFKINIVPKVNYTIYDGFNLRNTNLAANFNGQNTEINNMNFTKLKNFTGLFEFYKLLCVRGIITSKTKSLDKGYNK
Chain of Botulinum neurotoxin type A (Clostridium botulinum) (P0DPI0 2-448 limits assumed): as above

Compound | inhibition [1] | inhibition [2] | IC50 [3] | Ki [4] | inhibition [5]
Oc1c(C(Nc2ccccn2)c2ccccc2)ccc2cccnc12 (stereo not drawn) | inactive | inactive |  |  | 
CC(=O)NNc1ccc2c(S(=O)(=O)N3CCc4c(Cl)cccc43)ccc(O)c2n1 | inactive | Active | 5.39 µM |  | 
O=S(=O)(Nc1cccc(Cl)c1)c1ccc(O)c2ncccc12 |  |  | 7.32 µM |  | 
Nc1ccc2c(S(=O)(=O)N3CCc4c(Cl)cccc43)ccc(O)c2n1 | Active | Active | 3.36 µM |  | 
O=S(=O)(c1ccc(O)c2ncccc12)N1CCCCC1 |  |  | 18.3 µM |  | 
NNc1ccc2c(S(=O)(=O)N3CCc4c(Cl)cccc43)ccc(O)c2n1 | inactive | Active | 1.55 µM | 0.895 µM | 
CN(c1cccc(Cl)c1)S(=O)(=O)c1ccc(O)c2ncccc12 |  |  | 4.28 µM |  | 
CNNc1ccc2c(S(=O)(=O)N3CCc4c(Cl)cccc43)ccc(O)c2n1 | Active | Active | 3.26 µM |  | Active
CN(c1ccccc1)S(=O)(=O)c1ccc(O)c2ncccc12 |  |  | 7.19 µM |  | 
O=S(=O)(c1ccc(O)c2ncccc12)N1CCc2c(Cl)cccc21 | Active | Active | 3.66 µM | 2.03 µM | 
CCNc1ccc2c(S(=O)(=O)N3CCc4c(Cl)cccc43)ccc(O)c2n1 |  |  | 28.6 µM |  | 
CNc1ccc2c(S(=O)(=O)N3CCc4c(Cl)cccc43)ccc(O)c2n1 |  |  | 37.6 µM |  | 
O=S(=O)(c1ccc(O)c2ncccc12)N1CCc2ccc(Cl)cc21 |  |  | 12.8 µM |  | 
O=S(=O)(Nc1ccccc1)c1ccc(O)c2ncccc12 |  |  | 12.7 µM |  | 
